Measured values published in ChEMBL document CHEMBL1157626, “A concise synthesis of 1,4-dihydro-[1,4]diazepine-5,7-dione, a novel 7-TM receptor ligand core structure with melanocortin receptor agonist activity” (Bioorg Med Chem, 2010).
Active and inactive are the calls of the source. The calls are words filed in the database; no cut-off is given here.

How the values were obtained:
Rattus norvegicus [1] = assay: Anorexigenic activity in lean Sprague-Dawley rat assessed as suppression of peptide YY-induced food intake during day light cycle period at 25 mg/kg, po administered 30 mins before peptide YY challenge; type: functional, organism-based; parameters: dose 25 mg/kg
Method in brief: (§1)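 Sated lean Sprague-Dawley rats with third-ventricle cannulae dosed by oral gavage at 10:30 AM. Vehicle was 50% PEG500/25% EtOH/25% water. 0.23 nmol PYY given ICV in sterile saline at 11:00 AM. Intake logged every half hour through the light period and the dark cycle (6 PM–6 AM). N = 5/group.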

[2] = target: T1, Melanocyte-stimulating hormone receptor (Homo sapiens, UniProt Q01726); assay: Agonist activity at human MC1R expressed in CHO cells after 4 hrs by luciferase reporter gene assay; type: functional, cell-based; settings: read-out: pEC50 (converted)
Method in brief: (§2)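 CHO-6xCRE-luc+ cells expressing the human receptor, plated at 4000 cells/well in DMEM/F12 with 10% FBS 48 h before assay. Switched to serum-free medium 16 h before compound addition, then incubated 4 h at 37 °C. Luciferase read after 10 min dark adaptation. Activity expressed as % of fold stimulation by 1 × 10^-7 M NDP-aMSH (duplicate control wells).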
Target sequence in this assay (Q01726 whole entry): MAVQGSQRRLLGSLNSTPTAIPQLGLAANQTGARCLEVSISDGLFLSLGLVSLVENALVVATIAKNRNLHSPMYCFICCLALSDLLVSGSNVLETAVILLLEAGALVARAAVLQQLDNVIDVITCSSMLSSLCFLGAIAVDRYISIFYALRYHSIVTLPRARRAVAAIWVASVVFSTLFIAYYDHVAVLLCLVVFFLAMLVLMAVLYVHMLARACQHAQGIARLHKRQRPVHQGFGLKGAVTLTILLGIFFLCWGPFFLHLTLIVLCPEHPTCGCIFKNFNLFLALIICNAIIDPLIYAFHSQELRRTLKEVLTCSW

[3] = AUC (0 to infinity) in Sprague-Dawley rat at 10 mg/kg, po; type: ADME, organism-based; parameters: dose 10 mg/kg, route oral, time infinity; settings: plasma
Method in brief: (§3)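 Single oral dose to Sprague Dawley rats, given as a suspension in 50% PEG/25% EtOH/25% H2O. Plasma samples collected over time to build the pharmacokinetic profile.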

[4] = Half life in Sprague-Dawley rat at 10 mg/kg, po; type: ADME, organism-based; parameters: dose 10 mg/kg, route oral; settings: in vivo; method in brief: as §3
Rattus norvegicus [5] = assay: Anorexigenic activity in lean Sprague-Dawley rat assessed as suppression of peptide YY-induced food intake during day light cycle period at 5 mg/kg, po administered 30 mins before peptide YY challenge; type: functional, organism-based; parameters: dose 5 mg/kg; method in brief: as §1
Rattus norvegicus [6] = assay: Anorexigenic activity in lean Sprague-Dawley rat assessed as suppression of nocturnal food intake during dark cycle period at 25 mg/kg, po administered prior to onset of nocturnal cycle; type: functional
[7] = Oral bioavailability in Sprague-Dawley rat at 10 mg/kg; type: ADME, organism-based; settings: in vivo; method in brief: as §3
[8] = target: T1, Melanocyte-stimulating hormone receptor; assay: Agonist activity at human MC1R expressed in CHO cells after 4 hrs by luciferase reporter gene assay relative to alpha-melanocyte stimulating hormone; type: functional, cell-based; parameters: concentration or dose not given beside the values; method in brief: as §2
Target sequence in this assay (Q01726 whole entry, looked up): as the sequence (Q01726 whole entry) above

Rattus norvegicus [9] = assay: Anorexigenic activity in lean Sprague-Dawley rat assessed as suppression of peptide YY-induced nocturnal food intake during dark cycle period at 25 mg/kg, po administered 30 mins before peptide YY challenge; type: functional, organism-based; parameters: dose 25 mg/kg; method in brief: as §1
Melanocortin receptor 4 [10] = target: T2, Melanocortin receptor 4 (Homo sapiens, UniProt P32245); assay: Agonist activity at human MC4R expressed in CHO cells after 4 hrs by luciferase reporter gene assay; type: functional, cell-based; settings: read-out: pEC50 (converted); method in brief: as §2
[11] = Tmax in Sprague-Dawley rat at 10 mg/kg, po; type: ADME, organism-based; parameters: dose 10 mg/kg, route oral; settings: in vivo; method in brief: as §3
[12] = Cmax in Sprague-Dawley rat at 10 mg/kg, po; type: ADME, organism-based; parameters: dose 10 mg/kg, route oral; settings: in vivo; method in brief: as §3
Melanocortin receptor 4 [13] = target: T2, Melanocortin receptor 4; assay: Agonist activity at human MC4R expressed in CHO cells after 4 hrs by luciferase reporter gene assay relative to alpha-melanocyte stimulating hormone; type: functional, cell-based; method in brief: as §2

T2 sequence (P32245 whole entry): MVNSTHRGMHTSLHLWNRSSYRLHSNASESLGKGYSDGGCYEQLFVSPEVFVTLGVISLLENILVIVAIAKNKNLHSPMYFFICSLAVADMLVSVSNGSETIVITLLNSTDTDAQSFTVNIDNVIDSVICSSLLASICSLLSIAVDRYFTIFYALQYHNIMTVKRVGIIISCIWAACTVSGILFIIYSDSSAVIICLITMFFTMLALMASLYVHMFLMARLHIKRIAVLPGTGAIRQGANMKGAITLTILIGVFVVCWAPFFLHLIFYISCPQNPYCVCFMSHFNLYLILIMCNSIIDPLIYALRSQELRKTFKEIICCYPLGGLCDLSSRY

EC50 [2]: 15.8 nM | AUC(0-inf) [3]: 260 ng·h/mL | half-life [4]: 1.5 h | bioavailability [7]: 6.2% | Activity [8]: 82% | EC50 (Melanocortin receptor 4 [10]): 339 nM | Tmax [11]: 0.67 h | Cmax [12]: 123 ng/mL | Activity (Melanocortin receptor 4 [13]): 53
Compound: COc1ccc(N(C(=O)CN2C=CN(c3ccccc3)C(=O)[C@H](Cc3n[nH]c4ccccc34)C2=O)C(C)C)cc1
inhibition (Rattus norvegicus [1]): Active | inhibition (Rattus norvegicus [5]): Active | inhibition in vivo at 25 mg/kg (Rattus norvegicus [6]): 20% | inhibition (Rattus norvegicus [9]): Active
